One test concerns MCF7. The test can be described thus: Cytotoxicity against human MCF7 cells assessed as reduction in cell viability after 72 hrs by MTT assay. The following applies: MCF7, 72 h. Type of test: functional, cell-based.
Another test has as its system MDA-MB-231. In words: Cytotoxicity against human MDA-MB-231 cells assessed as reduction in cell viability after 72 hrs by Alamar Blue assay. Type of test: functional, cell-based. Conditions: MDA-MB-231, 72 h. In outline: (§1)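 Cells were seeded at 5,000 per well and preincubated 24 h at 37 °C in 5% CO2. They were then exposed for 72 h to gradient dilutions in complete DMEM/HIGH medium, made from 10 mM DMSO stocks, with DMSO below 0.5%. Fresh medium with 10% AlamarBlue was incubated 3 h and read at 580 nm (620 nm reference). Viability was taken versus DMSO-treated cells, and IC50 was fitted from viability–concentration plots; triplicate.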

The subject of the next test is MCF-10A. In words: Cytotoxicity against human MCF10A cells assessed as reduction in cell viability after 72 hrs by Alamar Blue assay. Type of test: cell-based. In outline:
as §1

The subject of a further test is U-937. The test can be described thus: Cytotoxicity against human U937 cells after 72 hrs. The class given is functional, cell-based. The following applies: U-937, 72 h.
The test system of another test is HT-29. In words: Cytotoxicity against human HT-29 cells after 72 hrs. Conditions: HT-29, 72 h. Type of test: functional, cell-based.
For another test, the system named is MDA-MB-435. In words: Cytotoxicity against human MDA-MB-435 cells after 72 hrs. The class given is functional, cell-based. Conditions: MDA-MB-435, 72 h.
A further test deals with HeLa. In words: Cytotoxicity against human HeLa cells after 72 hrs. The class given is functional, cell-based.
The subject of another test is L929. The test can be described thus: Cytotoxicity against mouse L929 cells after 72 hrs. Type of test: cell-based. The following applies: L929, 72 h.
The nature of test [1]: Cytotoxicity against human H522-T1 cells after 72 hrs. The class given is functional, cell-based. Conditions: H522-T1, 72 h.
Test [2] relates to Panel NCI-60 (60 carcinoma cell lines). The test can be described thus: Growth inhibition of human NCI60 cells after 48 hrs by SRB assay. Type of test: functional.
A further test deals with A2780. In words: Cytotoxicity against human A2780 cells after 72 hrs. The class given is functional, cell-based. The following applies: A2780, 72 h.

For `C/C=C(\C)C(=O)O[C@@H]1[C@@H](O)[C@H](O[C@H]2[C@H](O[C@@H](CCCCC)CCCCC/N=C3/CCC(=O)O3)O[C@H](C)[C@H](OC(C)=O)[C@@H]2O)O[C@H](COC(=O)/C=C/c2ccccc2)[C@H]1O`, the IC50 with MCF7 and in the test on MDA-MB-231 was greater than 25000 nM throughout.

As to `C/C=C(\C)C(=O)O[C@@H]1[C@@H](O)[C@@H]2O[C@H]3[C@H](O[C@@H](CCCCC)CCCCCN(C)C(=O)CCC(=O)OC[C@@H](O2)[C@H]1OC(=O)/C=C/c1ccccc1)O[C@H](C)[C@H](OC(C)=O)[C@@H]3O`, the 50% inhibitory concentration (IC50) in the test with MCF7 was 69.2 nM; in the test with MDA-MB-231, 14.4 nM; in the test on MCF-10A, 17.5 nM.

For the compound `C/C=C(\C)C(=O)O[C@@H]1[C@@H](O)[C@@H]2O[C@H]3[C@H](O[C@@H](CCCCC)CCCCOC(=O)CCC(=O)OC[C@@H](O2)[C@H]1OC(=O)/C=C/c1ccccc1)O[C@H](C)[C@H](OC(C)=O)[C@@H]3O`, the IC50 with MCF7 amounted to 710 nM; in the test on MDA-MB-231 it was 290 nM.

Take `C/C=C(\C)C(=O)O[C@@H]1[C@@H](O)[C@@H]2O[C@H]3[C@H](O[C@@H](CCC)CCCCC[C@H](OC(C)=O)C(=O)CCC(=O)OC[C@@H](O2)[C@H]1OC(=O)/C=C/c1ccccc1)O[C@H](C)[C@H](O)[C@@H]3O` [IPOMOEASSIN E]: the IC50 in the test with U-937 was 163 nM; in the test on HT-29, 393 nM; in the test with MDA-MB-435 it was 1630 nM; with HeLa it was 4300 nM; in the test with L929, greater than 1000 nM; in test [1], 967 nM.

On to `C/C=C(\C)C(=O)O[C@@H]1[C@@H](O)[C@@H]2O[C@H]3[C@H](O[C@@H](CCCCC)C/C=C\CCOC(=O)CCC(=O)OC[C@@H](O2)[C@H]1OC(=O)/C=C/c1ccccc1)O[C@H](C)[C@H](OC(C)=O)[C@@H]3O`, for which the figures for the IC50 in the test with MCF7 and in the test on MDA-MB-231 were 816 nM and 260 nM, respectively.

As to `C/C=C(\C)C(=O)O[C@@H]1[C@@H](O)[C@@H]2O[C@H]3[C@H](O[C@@H](CCC)CCCCC[C@H](O)C(=O)CCC(=O)OC[C@@H](O2)[C@H]1OC(=O)/C=C/c1ccccc1)O[C@H](C)[C@H](OC(C)=O)[C@@H]3O` [IPOMOEASSIN C], the IC50 in the test on HeLa was 1500 nM; in the test with L929, greater than 1000 nM.

For the compound `C/C=C(\C)C(=O)O[C@@H]1[C@@H](O)[C@@H]2O[C@H]3[C@H](O[C@@H](CCC)CCCCCCC(=O)CCC(=O)OC[C@@H](O2)[C@H]1OC(=O)/C=C/c1ccccc1)O[C@H](C)[C@H](OC(C)=O)[C@@H]3O` [IPOMOEASSIN A], the IC50 in the test on U-937 worked out at 20.2 nM; with HT-29, 46.1 nM; in the test with MDA-MB-435 it was 42.6 nM; in the test on HeLa, 64 nM; in the test on L929, 77.8 nM; in test [1] it was 109 nM.

Turning to `C/C=C(\C)C(=O)O[C@@H]1[C@@H](O)[C@@H]2O[C@H]3[C@H](O[C@@H](CCCCC)CCCCCCC(=O)CCC(=O)OC[C@@H](O2)[C@H]1OC(=O)/C=C/c1ccccc1)O[C@H](C)[C@H](OC(C)=O)[C@@H]3O`, the IC50 came to 2.6 nM with U-937; 4.2 nM with HT-29; 9.4 nM in the test with MDA-MB-435; 36 nM with A2780; 7.4 nM with L929; 12.9 nM in test [1]. The IC50 in the test with MCF-10A came to 5.1 nM. Further, in test [2], the GI50 came to 30 nM.

On to `C/C=C(\C)C(=O)O[C@@H]1[C@@H](O)[C@@H]2O[C@H]3[C@H](O[C@@H](CCCCC)CCCCCOC(=O)CCC(=O)OC[C@@H](O2)[C@H]1OC(=O)/C=C/c1ccccc1)O[C@H](C)[C@H](OC(C)=O)[C@@H]3O`, for which the IC50 in the test on MCF7 turned out to be 81.2 nM; with MDA-MB-231 it was 31.5 nM; with MCF-10A it was 26.9 nM.

Take `C/C=C(\C)C(=O)O[C@@H]1[C@@H](O)[C@@H]2O[C@H]3[C@H](O[C@@H](CCCCC)CCCCCNC(=O)CCC(=O)OC[C@@H](O2)[C@H]1OC(=O)/C=C/c1ccccc1)O[C@H](C)[C@H](OC(C)=O)[C@@H]3O`: the results for the IC50 with MCF7, in the test on MDA-MB-231 and with MCF-10A were 351 nM, 48.7 nM and 75.2 nM, respectively.

For `C/C=C(\C)C(=O)O[C@@H]1[C@@H](O)[C@@H]2O[C@H]3[C@H](O[C@@H](CCCCC)CC=CCCCC(=O)CCC(=O)OC[C@@H](O2)[C@H]1OC(=O)/C=C/c1ccccc1)O[C@H](C)[C@H](OC(C)=O)[C@@H]3O` (mixture of isomers), the IC50 with MCF7 is 307 nM; in the test on MDA-MB-231 it was 68.3 nM; in the test on MCF-10A it was 27.2 nM.

Turning to `C/C=C(\C)C(=O)O[C@@H]1[C@@H](O)[C@@H]2O[C@H]3[C@H](O[C@@H](CCCCC)C/C=C/CCOC(=O)CCC(=O)OC[C@@H](O2)[C@H]1OC(=O)/C=C/c1ccccc1)O[C@H](C)[C@H](OC(C)=O)[C@@H]3O`, the IC50 is 3280 nM in the test on MCF7 and 808 nM with MDA-MB-231.

`C/C=C(\C)C(=O)O[C@@H]1[C@@H](O)[C@@H]2O[C@H]3[C@H](O[C@@H](CCC)CCCCCCC(=O)CCC(=O)OC[C@@H](O2)[C@H]1OC(=O)/C=C/c1ccccc1)O[C@H](C)[C@H](O)[C@@H]3O` [IPOMOEASSIN B]: the IC50 in the test on U-937 is 134 nM; with HT-29 it was 396 nM; with MDA-MB-435, 2700 nM; in the test with HeLa it was 2500 nM; in [1] it was 1070 nM.

Consider `C/C=C(\C)C(=O)O[C@@H]1[C@@H](O)[C@@H]2O[C@H]3[C@H](O[C@@H](CCC)CCCCC[C@H](OC(C)=O)C(=O)CCC(=O)OC[C@@H](O2)[C@H]1OC(=O)/C=C/c1ccccc1)O[C@H](C)[C@H](OC(C)=O)[C@@H]3O` [IPOMOEASSIN D], for which the IC50 with U-937 amounted to 7.9 nM; in the test with HT-29 it was 11.8 nM; with MDA-MB-435, 19.9 nM; with HeLa, 32 nM; in the test on L929, 135 nM; in test [1], 23.2 nM.
